Measured values taken from ChEMBL document CHEMBL3045328, “Substituted N-phenylpyrazine-2-carboxamides, their synthesis and evaluation as herbicides and abiotic elicitors” (Molecules, 2007).

What was measured:
Chlorella vulgaris = assay: Antialgal activity in green algae Chlorella vulgaris assessed as reduction of chlorophyll content; assay type: functional, organism-based
Summary of the method: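 Algal suspensions (initial Chl 0.01 mg·L-1) grown 7 days, 16 h light/8 h dark, PAR 80 μmol/m2∙s, pH 7.2, with compound at 0.83–100 μmol·L-1 (DMSO ≤0.25%, same in controls). Chl extracted into methanol, read spectrophotometrically. IC50 = concentration halving chlorophyll versus control, or % of control ± S.D.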

[1] = Lipophilicity, log P of the compound; assay type: physicochemical; conditions: octanol/water
Spinacia oleracea = assay: Inhibition of photosynthetic electron transport in Spinacia oleracea (spinach) chloroplasts assessed as decrease in oxygen evolution measured after irradiated with 250 W halogen lamp by herbicidal assay in presence of electron acceptor 2,6-dichlorophenol-indophenol; assay type: functional; conditions: L., light or radiation study
Summary of the method: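 Spinach chloroplasts in phosphate buffer (0.02 mol·L-1, pH 7.2) with sucrose 0.4 mol·L-1, MgCl2 0.005 mol·L-1, NaCl 0.015 mol·L-1; chlorophyll 30 mg/L. DCPIP photoreduction followed under ~100 W/m2 halogen light through 4 cm water filter, 22 °C. Compounds in DMSO (up to 4%). IC50 = molar concentration giving 50% drop in oxygen evolution versus untreated control.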

[2] = Chlorella vulgaris, read-out: IC50

logP [1] | SMILES | IC50 (Chlorella vulgaris) | IC50 (Spinacia oleracea) [µM] | IC50 (Chlorella vulgaris; [2]) [µM]
3.33 | Cc1ccc(NC(=O)c2cncc(Cl)n2)cc1I | ND(Insoluble) | 51 | 
3.76 | Cc1cc(NC(=O)c2cnc(C(C)(C)C)cn2)ccc1Cl |  | 190 | 44
3.78 | CC(C)(C)c1ncc(C(=O)Nc2ccccc2F)nc1Cl |  | 69 | 89
4.54 | CC(C)(C)c1ncc(C(=O)Nc2ccc(C(F)(F)F)cc2)nc1Cl | ND(Insoluble) | 184 | 
2.53 | Cc1cc(NC(=O)c2cncc(Cl)n2)ccc1Cl |  | 595 | 80
2.76 | CN(C)C(=O)Nc1ccc(Cl)c(Cl)c1 [DCMU] |  |  | 
